# Assay outcomes (PubChem)
# In the library only some 3.6% were active in any assay of this set; here they are far more common.
# pPAFAH inh – pPAFAH enzyme inhibitors, primary screen, biochemical, fluorescence polarization, human | recombinant pPAFAH, FP-rhodamine probe fluorescence polarization | inhibition, % at 3.39 µM | 1.5% of 330,000 active;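 active = inhibition above the mean inhibition across the screen plus 3 SD, cut at about 25% in these data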;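 note: inhibitors block binding of the rhodamine activity-based probe so polarization drops; 0% = enzyme with DMSO and 100% = wells lacking pPAFAH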
# Target sequence (Q13093 whole entry, looked up): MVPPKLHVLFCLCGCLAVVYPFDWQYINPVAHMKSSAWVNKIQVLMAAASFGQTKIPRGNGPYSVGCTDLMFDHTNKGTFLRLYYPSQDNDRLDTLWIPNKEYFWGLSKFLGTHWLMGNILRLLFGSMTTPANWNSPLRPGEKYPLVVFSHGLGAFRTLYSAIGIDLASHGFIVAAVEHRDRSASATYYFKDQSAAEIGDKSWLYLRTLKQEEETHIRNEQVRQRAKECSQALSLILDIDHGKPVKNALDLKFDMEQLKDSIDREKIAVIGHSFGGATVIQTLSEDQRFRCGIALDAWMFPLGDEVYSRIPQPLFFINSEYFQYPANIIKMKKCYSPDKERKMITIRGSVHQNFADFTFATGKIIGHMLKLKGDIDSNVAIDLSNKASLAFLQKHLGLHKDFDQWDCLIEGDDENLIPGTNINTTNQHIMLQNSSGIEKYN
# PAFAH1B2 FP inh – PAFAH1B2 enzyme inhibitors, primary screen, biochemical, fluorescence polarization, human; Platelet-activating factor acetylhydrolase IB subunit alpha2 (Homo sapiens), P68402; recombinant PAFAH1B2, FP-rhodamine activity probe; inhibition, % at 3.39 µM; 1.2% of 340,000 active; AID 492953, 2010;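 active = inhibition above the mean of all tested compounds plus 3 SD, cut at about 24% in these data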;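 note: 0% = enzyme with DMSO and 100% = wells lacking PAFAH1B2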
# Target sequence (P68402 whole entry, looked up): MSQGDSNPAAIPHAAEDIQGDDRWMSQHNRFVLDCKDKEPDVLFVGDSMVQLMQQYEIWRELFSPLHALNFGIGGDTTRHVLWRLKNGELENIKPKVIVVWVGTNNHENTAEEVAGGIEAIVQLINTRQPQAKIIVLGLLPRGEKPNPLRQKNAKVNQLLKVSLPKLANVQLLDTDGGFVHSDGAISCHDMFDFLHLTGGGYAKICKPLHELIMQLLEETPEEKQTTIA
# IMP-1 inh – IMP-1 metallo-beta-lactamase inhibitors, primary screen, biochemical, epi-absorbance readout, Pseudomonas aeruginosa enzyme | metallo-beta-lactamase IMP-1 (Pseudomonas aeruginosa) | purified IMP-1, nitrocefin hydrolysis, epi-absorbance fluorescence | inhibition, % at 5.6 µM | 0.45% of 290,000 active | AID 1556, 2009;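 active = inhibition above the mean plus 3 SD of all compounds in the same screening run, cut at about 4.5% in these data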;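 note: 0% = IMP-1 with DMSO and 100% = DMSO wells lacking enzyme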
#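 System: purified recombinant IMP-1 beta-lactamase. Medium: Zinc- and detergent-supplemented HEPES buffer, pH 7.1. Compound: one 5.6 µM dose […]. Schedule: 15 min preincubation plus 25 min reaction at 25 °C. Technique: Epi-absorbance fluorescence, 480 nm excitation, 530 nm emission.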
# VIM-2 inh – VIM-2 metallo-beta-lactamase inhibitors, primary screen, biochemical, epi-absorbance readout, Pseudomonas aeruginosa enzyme; purified VIM-2, nitrocefin hydrolysis, epi-absorbance fluorescence; inhibition, % at 5.6 µM; 0.89% of 290,000 active; AID 1527, 2009;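 active = inhibition above the mean of all tested compounds plus 3 SD, cutoff set per screening run, cut at about 7.5% in these data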;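 note: red hydrolysis product quenches plate fluorescence so inhibitors raise well fluorescence; 0% = enzyme with DMSO and 100% = DMSO without enzyme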
# PAFAH1B3 FP inh – PAFAH1B3 enzyme inhibitors, primary screen, biochemical, fluorescence polarization, human. Platelet-activating factor acetylhydrolase IB subunit alpha1 (Homo sapiens), Q15102. recombinant PAFAH1B3, FP-rhodamine probe. inhibition, % at 3.39 µM. 0.28% of 340,000 active. AID 492972, 2010;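 active = inhibition above the screen-wide average of all tested compounds plus 3 SD, cut at about 25% in these data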;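 note: 0% = enzyme with DMSO only and 100% = wells lacking PAFAH1B3 protein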
# PAFAH2 inh – PAFAH2 enzyme inhibitors, primary screen, biochemical, fluorescence polarization, human. recombinant PAFAH2, FP-rhodamine activity probe. inhibition, % at 3.39 µM. 0.99% of 340,000 active. AID 492956, 2010;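 active = inhibition above the mean over all tested compounds plus 3 SD, cut at about 30% in these data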;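 note: inhibitors block probe labeling of enzyme so polarization drops; 0% = enzyme with DMSO and 100% = wells lacking PAFAH2 protein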
# pPAFAH FP conf – pPAFAH (PLA2G7) enzyme inhibitors, confirmation, biochemical, fluorescence polarization, human | recombinant pPAFAH, FP-Rh probe fluorescence polarization | AID 463230, 2010 | shares compounds with pPAFAH inh | inhibition, % at 3.39 µM | 72% of 2,300 active;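 active = mean inhibition of the triplicate above the hit cutoff set for the earlier primary screen, cut at about 25% in these data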;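 note: 0% = enzyme with DMSO and 100% = wells lacking pPAFAH enzyme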
# PAFAH2 FP conf – PAFAH2 enzyme inhibitors, confirmation, biochemical, fluorescence polarization, human | 65% of 2,300 active | recombinant PAFAH2, FP-rhodamine activity probe | shares compounds with PAFAH2 inh | inhibition, % at 3.39 µM;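 active = mean inhibition over three repeats above a set limit taken from the earlier primary screen, cut at about 30% in these data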;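 note: inhibitor blocks binding of rhodamine activity probe so polarization falls; 0% = enzyme with DMSO and 100% = wells lacking PAFAH2 protein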
# PAFAH1B3 confirm – PAFAH1B3 enzyme inhibitors, confirmation, biochemical, fluorescence polarization, human; 30% of 390 active; inhibition, % at 3.39 µM; shares compounds with PAFAH1B3 FP inh; recombinant PAFAH1B3, FP-Rh activity-based probe;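 active = average inhibition over triplicate runs above the hit cutoff set in the earlier primary screen, cut at about 25% in these data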;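 note: 0% = enzyme with DMSO and 100% = wells lacking PAFAH1B3 protein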
# The depositor's hits bear a star; . = not tested or not shown.
SMILES,pPAFAH inh,PAFAH1B2 FP inh,IMP-1 inh,VIM-2 inh,PAFAH1B3 FP inh,PAFAH2 inh,pPAFAH FP conf,PAFAH2 FP conf,others
COCCN=c1scc(-c2ccco2)n1/N=C/c1ccc(O)c(O)c1O,64*,-8,2,1,8,25,67*,.,
CC(C)C(NC(=O)c1c(F)cccc1F)C(=O)N1CCN(S(=O)(=O)c2ccc(F)cc2)CC1 (configuration not stated),3,8,.,.,-3,7,.,.,
CCc1nc2ccccc2c(C(=O)OCc2nc3ccccc3c(=O)[nH]2)c1C,-3,-5,.,.,1,-3,.,.,
Cc1cc(-c2ccc([N+](=O)[O-])cc2)nc2ccccc12,3,1,-3,-1,1,3,.,.,
COc1ccccc1NC(=O)COC(=O)/C=C/c1cccs1,-4,4,.,.,8,31*,.,23,
COc1cccc(/C=C/C(=O)OCC(=O)Nc2cc(S(=O)(=O)N3CCOCC3)ccc2C)c1,9,-1,-1,-4,1,55*,.,42*,
CC(C)C(=O)N(c1ccc2oc(=O)sc2c1)S(=O)(=O)c1cccs1,8,1,-3,-1,9,44*,.,42*,
CCC(=O)N(CC)c1nc(-c2ccc(OC)cc2)cs1,8,2,0,2,-1,2,.,.,
Cc1ccc(C(=O)OCC(=O)Nc2ccc3[nH]c(=O)[nH]c3c2)cc1S(=O)(=O)N1CCOCC1,2,-1,.,.,2,2,.,.,
ON=C1c2ccccc2-c2cc(Br)ccc21,.,-5,.,.,6,-6,.,.,
Cc1noc(C)c1COc1ccc(C(=O)OCC(=O)NC2CCCCC2C)cc1 (configuration not stated),15,4,-2,-4,1,77*,.,82*,
Cc1ccc(NC(=O)COC(=O)c2ccc3c(c2)OCCO3)cc1S(=O)(=O)N1CCOCC1,9,-2,1,0,4,81*,.,74*,
O=C1CC(c2ccccc2)CN1C(=O)c1cncc(Br)c1 (configuration not stated),3,0,-2,-1,-2,64*,.,61*,
O=C(Nc1ccc(N2CCOCC2)cc1)Nc1ccc2nc(-c3ccco3)c(-c3ccco3)nc2c1,45*,23,-2,-3,28*,3,14,.,PAFAH1B3 confirm=18
Cc1ccc(-c2c(C#N)c(N)n3c(nc4ccccc43)c2C#N)cc1,13,5,-1,0,5,46*,.,34*,
Cc1ccc(C(=O)OCC(=O)NC(=O)c2cccn2C)cc1[N+](=O)[O-],2,6,-3,-1,-1,-7,.,.,
O=C(Nc1nc(-c2ccco2)c(-c2ccco2)s1)C1CC(=O)N(c2ccc3c(c2)OCCO3)C1 (configuration not stated),47*,4,-2,-3,-2,21,41*,.,
CC(=O)Nc1ccc2ccccc2c1[N+](=O)[O-],.,-2,.,.,2,3,.,.,
COc1ccc(C(=O)OCC(=O)Nc2ccc(Cl)c(C(F)(F)F)c2)c(OC)c1OC,21,3,-3,-2,-3,68*,.,77*,
CC(NC(=O)COC(=O)/C=C/c1ccco1)c1ccccc1 (configuration not stated),1,6,-2,-1,1,49*,.,38*,
CN(C)c1cccc(C(=O)OCC(=O)NC2CCCC2)c1,23,5,-2,-1,7,77*,.,78*,
CCn1c(CSc2nc3ccccc3s2)nnc1SCC(=O)c1ccc(O)c(O)c1,40*,7,-3,1,11,50*,94*,23,
O=C(/C=C/c1ccco1)NC(=S)Nc1ccc(C(=O)O)cc1,39*,2,1,0,13,0,7,.,
CCOc1ccc(Nc2nc(NCC3CCCO3)c3ccccc3n2)cc1 (configuration not stated),67*,7,-1,1,8,5,55*,.,
Cc1cccc(N2CCN(S(=O)(=O)c3c(C)[nH]c(C)c3C(=O)N3CCCC3)CC2C)c1 (configuration not stated),6,7,-2,-3,2,1,.,.,
SMILES,pPAFAH inh,PAFAH1B2 FP inh,IMP-1 inh,VIM-2 inh,PAFAH1B3 FP inh,PAFAH2 inh,pPAFAH FP conf,PAFAH2 FP conf,others
Cc1ccc(-c2nc3ccccc3c(=O)o2)cc1,-8,-2,0,-1,4,81*,.,73*,
CC(C)N=c1scc(-c2ccco2)n1/N=C/c1ccc(O)c(O)c1,64*,1,-2,-2,6,4,69*,.,
COc1cc(N2C(=O)NC3CC2(C)Oc2ccccc23)cc(OC)c1OC (configuration not stated),35*,4,-2,-1,9,-5,2,.,
O=C(COC(=O)c1ccccc1SCC(=O)N1CCCC1)Nc1ccccc1,1,1,-3,-1,4,88*,.,80*,
O=C(NN=Cc1c(O)ccc2ccccc12)c1ccncc1,.,4,.,.,18,-1,.,.,
COc1ccccc1CNC(=O)COC(=O)c1cc(-c2ccco2)nc2ccccc12,56*,-3,-2,-5,16,33*,18,9,
CC(=O)Oc1ccc(N(C(C)=O)S(=O)(=O)c2cccs2)cc1,3,8,-4,-4,5,0,.,.,
O=C(CSc1nnc(-c2ccco2)c(-c2ccco2)n1)Nc1ccccc1,59*,2,1,-2,10,42*,21,11,
C=CC(=O)Nc1cccc(Oc2cc(Cl)nc3[nH]ccc23)c1,-3,2,.,.,-5,-13,.,.,
O=[N+]([O-])c1ccc(S(=O)(=O)N/N=C/c2ccsc2)cc1,.,4,-3,-2,8,-2,.,.,
Cc1oc(-c2cccs2)nc1CS(=O)CC(=O)NCCCOC(C)C (configuration not stated),15,2,-1,0,8,-3,.,.,
CCOC(=O)CSc1nnc(-c2ccco2)n1-c1ccc(C)cc1,1,11,-3,-2,3,-8,.,.,
N#Cc1c(SCC(=O)Nc2nc3ccc(Br)cc3s2)sc2c(O)cc(=O)[nH]c12,51*,12,-1,-2,19,17,42*,.,
